Test results taken from ChEMBL document CHEMBL1134977, “Design and synthesis of ethyl pyrrolidine-5,5-trans-lactams as inhibitors of hepatitis C virus NS3/4A protease” (Bioorg Med Chem Lett, 2002).
Residues, ends and D or L forms follow the SMILES beside them. *: point of attachment. X1 = CCC1C(=O)N(S(C)(=O)=O)[C@H]2CCN(*)[C@H]12

What was measured:
[1] = target: T1, Hepatitis C virus serine protease, NS3/NS4A (Hepatitis C virus) (UniProt D2K2A8+A3EZI9); experiment: Compound was tested for inhibition of hepatitis C virus NS3/4A protease at 100 uM 2 hr pre-incubation in chromogenic assay; assay type: protein-complex assay; conditions: Hepacivirus hominis
[2] = target: T1, Hepatitis C virus serine protease, NS3/NS4A (Hepatitis C virus); experiment: Inhibitory concentration against hepatitis C virus NS3/4A protease on 18 h pre-incubation in chromogenic assay; assay type: protein-complex assay; parameters: concentration or dose not given beside the values; conditions: Hepacivirus hominis; concentration not given here
Outline: (§1)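 Chromogenic read-out with the NS3 protease domain at 0.56 µM and synthetic 18-mer NS4A cofactor peptide at 0.8 µM. Substrate was Ac-E-D-V-V-P-C-pNO2 anilide at 1.5 mM (Km 1.85 mM). Compound was pre-incubated with enzyme for 2, 4 or 18 h before substrate addition.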

[3] = target: T2, Hepatitis C virus serine protease, NS3/NS4A (Hepatitis C virus, UniProt A3EZI9+D2K2A8); experiment: Inhibitory concentration against hepatitis C virus NS3/4A protease on 18 h pre-incubation in fluorogenic assay; assay type: protein-complex assay, Hepacivirus hominis
T2 sequence (D2K2A8 whole entry): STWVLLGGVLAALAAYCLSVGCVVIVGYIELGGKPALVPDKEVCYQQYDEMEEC
T2 sequence (A3EZI9 whole entry): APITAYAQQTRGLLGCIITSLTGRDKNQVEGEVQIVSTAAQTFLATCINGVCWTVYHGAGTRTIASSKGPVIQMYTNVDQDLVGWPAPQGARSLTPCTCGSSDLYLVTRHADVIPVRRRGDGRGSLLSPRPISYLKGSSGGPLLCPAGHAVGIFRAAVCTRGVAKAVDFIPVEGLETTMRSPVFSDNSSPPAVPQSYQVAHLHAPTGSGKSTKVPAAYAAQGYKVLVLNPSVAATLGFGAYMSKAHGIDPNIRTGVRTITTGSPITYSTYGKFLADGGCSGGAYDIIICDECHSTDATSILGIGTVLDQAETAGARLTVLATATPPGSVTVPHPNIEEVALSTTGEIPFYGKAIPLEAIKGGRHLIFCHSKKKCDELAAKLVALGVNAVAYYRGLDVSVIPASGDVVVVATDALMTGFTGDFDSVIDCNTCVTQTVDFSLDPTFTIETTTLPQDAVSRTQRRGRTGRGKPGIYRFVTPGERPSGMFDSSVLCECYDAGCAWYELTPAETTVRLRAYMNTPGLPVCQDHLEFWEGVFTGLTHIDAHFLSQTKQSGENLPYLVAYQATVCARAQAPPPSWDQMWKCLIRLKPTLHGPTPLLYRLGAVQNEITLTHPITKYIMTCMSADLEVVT
Outline: (§2)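 Fluorogenic assay with full-length NS3/4A protein at 20 nM (NS3:4A 1:1). Substrate was Abz-E-D-V-V-P-C-S-M-S-(3-NO2)-Y-H at 25 µM (Km 5 µM). Compound was pre-incubated with enzyme for 4 or 18 h before substrate addition.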

[4] = target: T2, Hepatitis C virus serine protease, NS3/NS4A; experiment: Inhibitory concentration against hepatitis C virus NS3/4A protease on 4 hr pre-incubation in fluorogenic assay; assay type: protein-complex assay, Hepacivirus hominis; outline: as §2
[5] = target: T2, Hepatitis C virus serine protease, NS3/NS4A; experiment: Inhibitory concentration against hepatitis C virus NS3/4A protease on 18 hr preincubation in chromogenic assay; assay type: protein-complex assay, Hepacivirus hominis; outline: as §1
[6] = target: T2, Hepatitis C virus serine protease, NS3/NS4A; experiment: Inhibitory concentration against hepatitis C virus NS3/4A protease on 4 hr pre-incubation in chromogenic assay; assay type: protein-complex assay, Hepacivirus hominis; outline: as §1
[7] = target: T2, Hepatitis C virus serine protease, NS3/NS4A; experiment: Inhibitory concentration against hepatitis C virus NS3/4A protease on 2 hr pre-incubation in chromogenic assay; assay type: protein-complex assay, Hepacivirus hominis; outline: as §1

Compound | inhibition [1] [%] | inhibition [2] [%] | IC50 [3] [µM] | IC50 [4] [µM] | IC50 [5] [µM] | IC50 [6] [µM] | IC50 [7] [µM]
CCC1C(=O)N(S(C)(=O)=O)[C@H]2CCN(C(=O)CNC(=O)[C@@H](NC(=O)[C@H](CC(=O)O)NC(=O)[C@H](CCC(=O)O)NC(C)=O)C(C)C)[C@H]12 (stereo partly specified) (Ac-EDVG-X1) | 10 | 24 | – | – | – | – | –
CC[C@H]1C(=O)N(S(C)(=O)=O)[C@H]2CCN(C(=O)[C@@H](NC(=O)OC(C)(C)C)C(C)C)[C@H]12 | – | – | 172 | 341 | 28 | 99 | –
CCC1C(=O)N(S(C)(=O)=O)[C@H]2CCN(C(=O)C(NC(=O)[C@@H](NC(=O)[C@H](CC(=O)O)NC(=O)[C@H](CCC(=O)O)NC(C)=O)C(C)C)C(C)C)[C@H]12 (single isomer, unassigned) | 24 | 85 | – | – | – | – | –
CCC1C(=O)N(S(C)(=O)=O)[C@H]2CCN(C(=O)[C@@H](NC(=O)[C@@H](NC(=O)[C@H](CC(=O)O)NC(C)=O)C(C)C)C(C)C)[C@H]12 (stereo partly specified) | 68 | 94 | – | – | – | – | –
CCC1C(=O)N(S(C)(=O)=O)[C@H]2CCN(C(=O)[C@@H](NC(=O)[C@@H](NC(=O)[C@H](CC(=O)O)NC(=O)[C@H](CCC(=O)O)NC(C)=O)C(C)C)C(C)C)[C@H]12 (stereo partly specified) (Ac-EDVV-X1) | – | – | 284 | > 400 | 19 | 69 | 69
CCC1C(=O)N(S(C)(=O)=O)[C@H]2CCN(C(=O)[C@@H](NC(=O)OC(C)(C)C)C(C)C)C12 (single isomer, unassigned) | 52 | – | 140 | 182 | 27 | 62 | –
CCC1C(=O)N(S(C)(=O)=O)[C@H]2CCN(C(=O)[C@@H]3CCCN3C(=O)[C@@H](NC(=O)[C@H](CC(=O)O)NC(=O)[C@H](CCC(=O)O)NC(C)=O)C(C)C)[C@H]12 (stereo partly specified) (Ac-EDVP-X1) | 5 | 11 | – | – | – | – | –
CC[C@H]1C(=O)N(C(C)=O)[C@H]2CCN(C(=O)[C@@H](NC(=O)OC(C)(C)C)C(C)C)[C@H]12 | – | – | 447 | 216 | 147 | > 400 | –

The next lines start with the values.

inhibition [1] [%] | inhibition [2] [%] | IC50 [3] [µM] | IC50 [4] [µM] | IC50 [5] [µM] | IC50 [6] [µM] | IC50 [7] [µM] | Compound
21 | 45 | – | – | – | – | – | CCC1C(=O)N(S(C)(=O)=O)[C@H]2CCN(C(=O)[C@@H](NC(=O)[C@@H](NC(C)=O)C(C)C)C(C)C)[C@H]12 (stereo partly specified)
– | – | 194 | 193 | 45 | 88 | – | CC[C@@H]1C(=O)N(C(C)=O)[C@H]2CCN(C(=O)[C@@H](NC(=O)OC(C)(C)C)C(C)C)[C@H]12
– | – | – | – | 22 | 30 | – | CC[C@@H]1C(=O)N(S(C)(=O)=O)[C@H]2CCN(C(=O)[C@@H](NC(=O)OC(C)(C)C)C(C)C)[C@H]12
11 | 41 | – | – | – | – | – | CCC1C(=O)N(S(C)(=O)=O)[C@H]2CCN(C(=O)[C@@H](N)C(C)C)[C@H]12 (stereo partly specified)
